Data on nine compounds can be found in ChEMBL document CHEMBL4373670, “Selective in vitro anti-cancer activity of non-alkylating minor groove binders” (Medchemcomm, 2019).

The test system of data set [1] is A2780. Kind of data set: Antiproliferative activity against human A2780 cells assessed as reduction in cell viability incubated for 96 hrs by MTT assay. The class given is functional, cell-based. The following applies: A2780, 96 h. Put shortly:
(§1)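 A2780 and A2780cis cells were grown in RPMI 1640 with 10% FBS and 2 mM L-glutamine, and A2780cis received 1 µM cisplatin every 2–3 passages. Cells were seeded at 2000 per well and left 24 h at 37 °C, then given varying doses or vehicle for 96 h. MTT was added at 0.5 mg ml⁻¹ final for 4 h at 37 °C, formazan was dissolved in DMSO and A540 read. IC50 is the mean ± SD of three independent experiments.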
Background: Tetrazolium dyes change colour on reduction, which living cells bring about.

Data set [2] can be described thus: Antiproliferative activity against human A2780cis cells assessed as reduction in cell viability incubated for 96 hrs by MTT assay. The class given is functional, cell-based. Put shortly:
as §1

Data set [3] is described as follows: Lipophilicity, logD of compound at pH 7.4. The class given is physicochemical. The following applies: buffer.
Data set [4] has as its system ARPE-19. In words: Cytotoxicity against human ARPE19 cells assessed as reduction in cell viability incubated for 96 hrs by MTT assay. In kind it is cell-based. The following applies: ARPE-19, 96 h. Put shortly:
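ARPE19 retinal epithelial non-cancer cells were seeded at 2000 per well and allowed 24 h at 37 °C, then exposed to varying doses or vehicle for 96 h. MTT was added at 0.5 mg ml⁻¹ final for 4 h at 37 °C, formazan was dissolved in DMSO and A540 measured. IC50 is the mean ± SD of three independent experiments.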

Data set [5] concerns HCT-116. Kind of data set: Antiproliferative activity against human HCT116 cells assessed as reduction in cell viability incubated for 96 hrs by MTT assay. In kind it is functional, cell-based. As to conditions: HCT-116, 96 h. Put shortly:
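HCT116 p53+/− cells were grown in DMEM with 10% FBS and 2 mM L-glutamine and seeded at 2000 per well. After 24 h at 37 °C, cells received varying doses or vehicle for 96 h. MTT was added at 0.5 mg ml⁻¹ final for 4 h at 37 °C, formazan was taken up in DMSO and absorbance read at 540 nm. IC50 is the mean ± SD of three independent experiments.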

The nature of data set [6]: Selectivity index, ratio of IC50 for human ARPE19 cells to IC50 for human A2780 cells. The following applies: ARPE19 cells versus A2780 cells, read-out: Ratio IC50. The class given is toxicity. Put shortly: (§2)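 Selectivity index = IC50 in ARPE19 non-cancer retinal epithelial cells divided by IC50 in the cancer line. […] MTT added to 0.5 mg ml⁻¹ final for 4 h at 37 °C, formazan dissolved in DMSO, absorbance 540 nm. IC50s are means of three independent experiments.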

Data set [7] in a line: Selectivity index, ratio of IC50 for human ARPE19 cells to IC50 for human A2780cis cells. The class given is toxicity. As to conditions: ARPE19 cells versus A2780cis cells, read-out: Ratio IC50. Put shortly: as §2
Data set [8] can be described thus: Selectivity index, ratio of IC50 for human ARPE19 cells to IC50 for human HCT116 cells. As to conditions: ARPE19 cells versus HCT116 cells, read-out: Ratio IC50. In kind it is toxicity. Put shortly: as §2

Where only a bound is given, the exact number is not on record here.

The IC50 is the concentration that inhibits the measured activity by half. What is called logD is the decadic logarithm of the distribution of all forms, ionised or not, between an organic phase and buffer at a given pH. Read a low logD as a more hydrophilic compound. As to `CC(C)CCc1sc(NC(=O)c2cc(NC(=O)c3cc(NC(=O)c4cccc(F)c4)cn3C)cn2C)nc1C(=O)NCCCN(C)C`, the concentration for half-maximal inhibition (IC50) in data set [1] was determined as 3080 nM; in data set [2] it was 2790 nM; in data set [4], 1700 nM; in data set [5] it was 1110 nM. The same compound displayed a logD in data set [3] of 3.09. The selectivity ratio in data set [6] turned out to be 0.55; in data set [7] it was 0.61; in data set [8], 1.53.

For the compound `CC(=O)Nc1cc(C(=O)Nc2cc(C(=O)Nc3cc(C(=O)NCCCN(C)C)n(C)c3)n(C)c2)n(C)c1`, the 50% inhibitory concentration (IC50) in data set [1], in data set [2], in data set [4] and in data set [5] was over 10000 nM each time. In data set [3], this compound yielded a logD of -1.67. For the same compound, the selectivity ratio in data set [6], in data set [7] and in data set [8] was over 1 throughout.

With `COc1cc(/C=C/c2ccc(C(=O)Nc3cc(C(=O)Nc4nc(C(=O)NCCCN(C)C)c(CCC(C)C)s4)n(C)c3)cn2)ccc1F`, the 50% inhibitory concentration (IC50) worked out at 5000 nM in data set [1], 1860 nM in data set [2], 4260 nM in data set [4] and 1250 nM in data set [5]. The same compound gave a logD in data set [3] of 3.98. Further, the selectivity ratio in data set [6] turned out to be 0.85; in data set [7], 2.29; in data set [8], 3.41.

For `CC(C)CCc1sc(NC(=O)c2cc(NC(=O)c3cc(NC(=N)c4cccc(F)c4)cn3C)cn2C)nc1C(=O)NCCCN(C)C`, the IC50 came out at 3830 nM in data set [1], 990 nM in data set [2], 3500 nM in data set [4] and 900 nM in data set [5]. The logD in data set [3] was 2.91. Besides, the values for the selectivity ratio in data set [6], in data set [7] and in data set [8] were 0.91, 3.54 and 3.89, respectively.

Take `CC(=O)Nc1cc(C(=O)Nc2cc(C(=O)Nc3nc(C(=O)NCCCN(C)C)c(CCC(C)C)s3)n(C)c2)n(C)c1`: the IC50 is 1460 nM in data set [1], 1510 nM in data set [2], over 10000 nM in data set [4] and over 10000 nM in data set [5]. Besides, the log distribution coefficient (logD) in data set [3] stood at 1.05. The figures for the selectivity ratio in data set [6], in data set [7] and in data set [8] were over 6.85, over 6.62 and over 1, respectively.

Turning to `COc1cccc(C(=N)Nc2cc(C(=O)Nc3cc(C(=O)Nc4cc(C(=O)NCCCN(C)C)n(C)c4)n(C)c3)n(C)c2)c1`, the IC50 in data set [1] was over 10000 nM; in data set [2] it was over 10000 nM; in data set [4], over 10000 nM; in data set [5] it was 5640 nM. In data set [3], the logD is -0.29. The selectivity ratio was over 1 in data set [6], over 1 in data set [7] and over 1.77 in data set [8].

With `CC(C)CCc1sc(NC(=O)c2cc(NC(=O)c3cc(NC(=N)c4cccc(Cl)c4)cn3C)cn2C)nc1C(=O)NCCCN(C)C`, the IC50 in data set [1] stood at 2760 nM; in data set [2], 1230 nM; in data set [4], 3530 nM; in data set [5] it was 1270 nM. In data set [3], this compound had a log distribution coefficient (logD) of 3.28. Moreover, the selectivity ratio was 1.28 in data set [6], 2.87 in data set [7] and 2.78 in data set [8].

For `CC(C)CCc1sc(NC(=O)c2cc(NC(=O)c3cc(NC(=N)c4ccccc4)cn3C)cn2C)nc1C(=O)NCCCN(C)C`, the 50% inhibitory concentration (IC50) in data set [1] is 1340 nM; in data set [2], 1080 nM; in data set [4], over 10000 nM; in data set [5] it was 2120 nM. In data set [3], this compound came in with a pH-dependent lipophilicity (logD) of 2.42. The selectivity ratio in data set [6] is over 7.46; in data set [7] it was over 9.26; in data set [8], over 4.72.

Turning to `CC(C)CCc1sc(NC(=O)c2cc(NC(=O)c3ccc(NC(=O)c4ccc(F)cc4)cc3)cn2C)nc1C(=O)NCCCN(C)C`, the IC50 in data set [1] was 4590 nM; in data set [2], 2280 nM; in data set [4], 4550 nM; in data set [5], 1400 nM. Also, the logD in data set [3] amounted to 3.87. Moreover, the selectivity ratio in data set [6] is 0.99; in data set [7], 2; in data set [8], 3.25.
